TMEM16A act: TMEM16A chloride channel activators or potentiators, primary screen, cell-based, HTS; hit rate 0.3% among 340,000; HEK293 TMEM16A/YFP-H148Q/I152L, iodide quench fluorescence; active compounds read low; B-score at 10 µM;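 active means fluorescence-ratio B-score plate-corrected deviation score at least 3 library SD below zero, with starting fluorescence score within 5 deviations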;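 further: channel opened by trigger with iodide after compound preincubation; score built on the fluorescence ratio of max minus min over baseline; more negative score means more quench and so TMEM16A activation or potentiation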
Target sequence (Q8BHY3 whole entry, looked up): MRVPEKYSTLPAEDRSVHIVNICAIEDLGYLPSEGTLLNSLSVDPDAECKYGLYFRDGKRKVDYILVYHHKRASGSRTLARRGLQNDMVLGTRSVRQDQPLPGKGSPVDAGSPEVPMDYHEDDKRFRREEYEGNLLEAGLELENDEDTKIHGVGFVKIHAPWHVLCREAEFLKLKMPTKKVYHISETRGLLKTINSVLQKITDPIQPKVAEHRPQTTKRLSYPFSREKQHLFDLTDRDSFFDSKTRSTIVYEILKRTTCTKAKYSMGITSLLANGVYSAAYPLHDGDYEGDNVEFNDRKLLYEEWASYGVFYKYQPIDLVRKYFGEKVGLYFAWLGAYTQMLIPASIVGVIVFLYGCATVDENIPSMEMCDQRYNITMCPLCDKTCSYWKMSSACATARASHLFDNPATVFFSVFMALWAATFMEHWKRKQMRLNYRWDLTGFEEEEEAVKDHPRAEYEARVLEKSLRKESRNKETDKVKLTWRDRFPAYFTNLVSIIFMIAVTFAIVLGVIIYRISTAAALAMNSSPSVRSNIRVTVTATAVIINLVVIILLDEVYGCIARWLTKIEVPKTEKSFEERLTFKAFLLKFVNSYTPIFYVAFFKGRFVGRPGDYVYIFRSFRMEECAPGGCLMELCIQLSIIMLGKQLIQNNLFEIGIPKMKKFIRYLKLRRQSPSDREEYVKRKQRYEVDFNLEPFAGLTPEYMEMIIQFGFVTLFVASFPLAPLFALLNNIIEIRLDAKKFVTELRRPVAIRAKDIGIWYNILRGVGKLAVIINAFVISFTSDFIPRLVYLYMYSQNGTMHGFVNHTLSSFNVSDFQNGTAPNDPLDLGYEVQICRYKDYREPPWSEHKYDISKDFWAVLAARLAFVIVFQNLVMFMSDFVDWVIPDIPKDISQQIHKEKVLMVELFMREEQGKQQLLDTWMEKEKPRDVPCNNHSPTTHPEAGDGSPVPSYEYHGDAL
HTR2A ag: mouse Htr2a agonists via beta-arrestin recruitment, primary screen, cell-based, luminescence; CHO-K1 mHTR2A beta-arrestin complementation; percent of 30 µM serotonin response; activation, % at 7.6 µM; hit rate 0.66% among 360,000; AID 624169, 2012;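 active means activation above a run cutoff, the mean activation of all tested compounds plus 3 SD, cut at about 14% in these data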;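 further: 0% = plate median of compound wells and 100% = 30 µM serotonin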
TMEM16A inh: TMEM16A chloride channel inhibitors, primary screen, cell-based, HTS | Anoctamin-1 (Mus musculus), Q8BHY3 | HEK293 TMEM16A/YFP iodide influx fluorescence, ionomycin | normalized B-score (activity score, 25-100; higher = stronger inhibition) at 10 µM | hit rate 1.2% among 310,000 | AID 588511, 2011;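 active means ratio plate-corrected score three or more library SD toward inhibition, starting fluorescence score within five deviations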;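 further: score derived from kinetic fluorescence span divided by baseline fluorescence per well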
MIN6 prolif: inducers of MIN6 beta-cell proliferation, primary screen, ATP luminescence, uHTS; proliferation, % at 10 µM; hit rate 0.29% among 330,000; MIN6 cells proliferation, ATPlite luminescence, 48 h; cells starved in 0.2% serum; 100% = growth in 10% serum;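 active means compounds whose signal lies at least 3.5 SD above the mean of all wells on their plate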;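 further: 0% = DMSO-treated cells in low-serum medium and 100% = 10% serum control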
MC4R ag barr: MC4R agonists recruiting beta-arrestin, primary screen, cell-based, luminescence, agonist arm of biased-ligand search | U2OS MC4R beta-arrestin complementation; percent of melanotan II response, DMSO zero | activation, % at 8.9 µM | hit rate 0.98% among 360,000 | AID 540308, 2011;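 active means activation above a per-plate cutoff, the mean activation of sample wells on that plate plus 3 SD, cut at about 8% in these data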
MC4R antagonist: MC4R antagonists of cAMP signaling, primary screen, cell-based, TR-FRET, antagonist arm of biased-ligand search | Melanocortin receptor 4 (Homo sapiens), P32245 | MC4R-expressing cells, MTII-stimulated cAMP, LANCE TR-FRET | inhibition, % at 6.5 µM | hit rate 0.48% among 360,000 | AID 540295, 2011;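 active means inhibition above its plate's cutoff, the mean of tested wells on that plate plus 3 SD, cut at about 29% in these data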;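 further: 0% = Melanotan II alone and 100% = Melanotan II plus saturating MCL0020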
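Test system: U2OS cells stably expressing human melanocortin 4 receptor (MC4R); also added: Melanotan II challenge; compound: 6.5 µM single dose; timing: 30-min compound preincubation, 1-h Melanotan II challenge, 1-h detection, room temperature; signal: Eu-cAMP/anti-cAMP TR-FRET, emission 671 nm; repeats: one well per compound, no replicates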
U2OS cAMP counter: nonselective cAMP signaling inhibitors, parental cells, counter-screen for MC4R biased antagonist project, cell-based, TR-FRET, U2OS, forskolin, triplicate. LANCE TR-FRET. inhibition, % at 6.5 µM. AID 602193, 2012. hit rate 26% among 1,600. shares compounds with MC4R antagonist;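 active means mean inhibition over triplicates above the low-control well mean plus 3 SD, set per campaign, cut at about 13% in these data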;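 further: signal is single emission at 671 nm which falls as cellular cAMP rises; 0% = forskolin-stimulated wells and 100% = buffer without forskolin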
MC4R antag conf: MC4R cAMP antagonists, retest, confirmation, cell-based, TR-FRET; shares compounds with MC4R antagonist; MC4R-expressing cells, MTII-stimulated cAMP; inhibition, % at 6.5 µM; hit rate 27% among 1,600; in the data active means inhibition above about 29%;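 further: 0% = agonist stimulated wells alone and 100% = agonist stimulated wells plus saturating reference antagonist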
Numbers without * were called inactive; i = inactive; / = no result given; + = active, no number. In the library only some 3.4% were active in any assay of this set; here they are far more common.

SMILES | TMEM16A act | HTR2A ag | TMEM16A inh | MIN6 prolif | MC4R ag barr | MC4R antagonist | U2OS cAMP counter | MC4R antag conf
N/C(=N\OC(=O)c1ccc(Cl)c([N+](=O)[O-])c1)c1ccccn1 | i | 0 | i | -1 | -1 | 48* | 28* | 40*
O=C(Nc1nc(-c2ccccn2)cs1)c1cc(Cl)ccc1[N+](=O)[O-] | i | -7 | i | -6 | -1 | 29* | 32* | 18
COC(=O)c1cc(-c2ccc(Cl)cc2)n[nH]1 | i | 0 | i | -1 | -3 | -1 | / | /
O=C(NC(=S)NCCCN1CCOCC1)c1ccco1 | i | -2 | i | -1 | 1 | 29* | 2 | -15
COc1cc(Br)c(CC(=O)NC2CC2)cc1OC | i | -3 | i | 0 | -1 | -4 | / | /
Cc1ccc(C)c(NCCCCCCCC(=O)O)c1 | / | 0 | / | / | / | / | / | /
O=C(Nc1ccccc1)C1=C(c2ccccc2)S(=O)(=O)CCS1(=O)=O | i | -7 | / | / | -1 | 47* | 28* | 37*
COc1cc(/C=C2\C(=N)N3N=C(C)SC3=NC2=O)cc(Cl)c1OCCOc1ccc(NC(C)=O)cc1 | i | 3 | i | -5 | 0 | 30* | 6 | 1
O=C(O)c1ccc(/C=C2\COc3ccccc3C2=O)cc1 | i | -2 | i | -4 | -3 | 36* | 5 | 6
COc1ccc(C(=O)NCCn2cc(SCC(=O)N3CCOCC3)c3ccccc32)cc1 | i | 3 | i | -2 | 1 | 15 | / | /
COc1cccc(NC(=O)C2(C)CCN2C(=O)CC2CCCC2)c1 (centres undefined) | / | 7 | / | / | -1 | 11 | / | /
COc1ccc(Cl)cc1NC(=O)COC(=O)C1CCCCC1 | i | 2 | / | -2 | 5 | 4 | / | /
Cc1ccoc1C(=O)N1CCCC(CCC(=O)N2CCN(c3ccccn3)CC2)C1 (centres undefined) | i | 0 | i | -2 | 0 | 31* | 3 | 7
COc1ccc(CC(=O)Oc2ccc(C(C)(C)C)cc2)cc1S(=O)(=O)N1CCOCC1 | i | -11 | i | 1 | -3 | 32* | 12 | 14
O=C(O)COc1ccc2nsnc2c1Cl | i | 9 | i | 0 | -2 | 70* | 46* | 81*
COCCNC(=O)CSC1=N/C(=C/c2ccc(Cl)c(Cl)c2)C(=O)N1c1ccccc1F | i | 3 | i | -6 | -2 | 6 | / | /
O=C(CSc1c2c(nc3cc(Cl)ccc13)CCCC2)NCCN1CCOCC1 | i | 1 | i | -3 | -3 | 30* | 3 | 24
CC1Cc2ccccc2N1S(=O)(=O)c1cnc(Cl)c(Br)c1 (centres undefined) | i | 3 | i | -6 | -2 | 30* | 22* | 38*
COc1ccc(OC)c(C2C(C(=O)Nc3nc4ccccc4s3)=C(C)NC3=C2C(=O)CCC3)c1 (centres undefined) | i | -1 | i | -3 | -3 | 33* | 7 | 43*
C[C@@]12CCC3[C@@](CCC4[C@@]3(C)CCC[C@@]4(C)C(=O)N3CCOCC3)(CC1=O)C2 (some centres undefined) | i | 7 | / | 2 | 0 | 12 | / | /
COc1ccc(CNC(=O)[C@H](Cc2c[nH]c3ccccc23)NC(=O)[C@@H]2Cc3ccccc3CN2)cc1 | i | -2 | i | -4 | -1 | 31* | -2 | 11
Cc1ccc(C)n1-c1ccc(-c2nnc3n2CCCCC3)s1 | i | 6 | i | 0 | 0 | 39* | 17* | 33*
O=C(COC(=O)c1cnc(Cl)c(Cl)c1)NC1CCCCCC1 | i | 0 | / | -3 | -5 | 29* | 27* | 48*
CCOC(=O)C1=C(COC(=O)/C=C/c2cccc(OC)c2OC)NC(=O)NC1C (centres undefined) | i | -2 | i | 2 | 2 | 3 | / | /
N#Cc1c(N2CCSCC2)nsc1-c1ccccc1Cl | i | -3 | i | / | -2 | 29* | 24* | 47*
SMILES | TMEM16A act | HTR2A ag | TMEM16A inh | MIN6 prolif | MC4R ag barr | MC4R antagonist | U2OS cAMP counter | MC4R antag conf
O=C1CCCN1c1ccc(S(=O)(=O)Nc2cccnc2)cc1 | i | 4 | i | -1 | -2 | 29* | -1 | -5
Cc1noc(C)c1COC(=O)c1cccc(S(=O)(=O)N2CCOCC2)c1 | i | -7 | i | 1 | -3 | 10 | / | /
CC(=O)c1cc2cccc(OC3(C)CCN(Cc4ccc5ccccc5c4)C3)c2o1 (centres undefined) | / | 5 | / | / | 0 | -2 | / | /
O=C(Cc1cccc2ccccc12)N1CCN(c2ncccn2)CC1 | i | -3 | i | -2 | -1 | 30* | 2 | -2
C[C@]1(O)CC(=O)C=C[C@H]1Nc1ccccc1 | / | 1 | / | / | -1 | 9 | / | /
COc1cccc(C(c2cccc(OC)c2)c2ccccc2C(=O)O)c1 | i | -1 | / | / | 0 | 2 | / | /
O=C(Nc1ccccc1)Nc1ccccc1NS(=O)(=O)c1cccs1 | i | 0 | i | -3 | 1 | 30* | 1 | 8
Cc1ccn(CC(=O)N2CCCC(Nc3ccc(F)c(F)c3)C2)n1 (centres undefined) | i | 1 | i | 1 | -1 | -6 | / | /
Cc1cc(C)n2nc(C(=O)NNC(=O)c3ccc(Cl)cc3)nc2n1 | i | 1 | i | 1 | -1 | 36* | 0 | 3
Cc1cc(C(=O)OCC(=O)Nc2cccc(S(N)(=O)=O)c2)c2ccccc2n1 | i | 1 | i | 0 | -1 | -2 | / | /
CC(C)Sc1nc2c(c(=O)[nH]c(=O)n2C)n1CC(O)COc1ccccc1 (centres undefined) | i | 1 | i | 1 | 1 | 14 | / | /
CC(NCC(=O)Nc1cc(S(=O)(=O)N2CCOCC2)ccc1Cl)c1ccc(Cl)cc1Cl (centres undefined) | i | 1 | i | -7 | 1 | 13 | / | /
CN1CCN(c2ccc(CNC(=O)c3ccc(-c4ccc(F)c(F)c4)c4ccoc34)cc2)CC1 | / | -11 | / | / | 2 | 19 | / | /
CS(=O)c1nc(-c2ccc(Br)cc2)cc(-c2ccccc2)c1C#N (centres undefined) | i | -4 | 100* | -4 | 1 | 57* | 12 | 66*

Assay outcomes as filed in PubChem.
